# Source: ChEMBL document CHEMBL2169836 (J Med Chem, 2012)
# Assays:
# Cytochrome P450 2D6 = Cytochrome P450 2D6 (Homo sapiens, UniProt P10635); experiment: Inhibition of CYP2D6 in human liver microsomes using 3-[2-(N,N-diethyl-N-methylamino)ethyl]-7- methoxy-4-methylcoumarin as substrate after 45 mins by LC/MS/MS analysis; assay type: ADME, Microsome
# [1] = Metabolic stability in rat liver microsomes at 1 uM up to 60 mins by LC/MS/MS analysis relative to hepatic blood flow; assay type: ADME, Microsome; details: read-out: Stability
# Cytochrome P450 2C9 = Cytochrome P450 2C9 (Homo sapiens, UniProt P11712); experiment: Inhibition of CYP2C9 in human liver microsomes using 7-methoxy-4-(trifluoromethyl)-coumarin as substrate after 45 mins by LC/MS/MS analysis; assay type: ADME, Microsome
# Sequence of Cytochrome P450 2C9 (P11712 whole entry): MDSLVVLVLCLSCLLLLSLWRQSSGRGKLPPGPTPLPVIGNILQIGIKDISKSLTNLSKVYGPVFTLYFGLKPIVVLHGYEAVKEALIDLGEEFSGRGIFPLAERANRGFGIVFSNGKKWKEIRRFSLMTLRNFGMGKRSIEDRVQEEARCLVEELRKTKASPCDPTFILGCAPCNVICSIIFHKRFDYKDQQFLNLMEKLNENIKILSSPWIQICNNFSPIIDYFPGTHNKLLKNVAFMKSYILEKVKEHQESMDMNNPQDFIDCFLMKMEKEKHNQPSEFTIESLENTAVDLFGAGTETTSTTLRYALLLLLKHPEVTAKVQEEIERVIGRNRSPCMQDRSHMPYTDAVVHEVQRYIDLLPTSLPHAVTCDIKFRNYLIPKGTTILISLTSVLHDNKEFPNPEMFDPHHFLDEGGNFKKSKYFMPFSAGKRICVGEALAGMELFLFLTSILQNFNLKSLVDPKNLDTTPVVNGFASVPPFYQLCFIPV
# Cytochrome P450 2C19 = Cytochrome P450 2C19 (Homo sapiens, UniProt P33261); experiment: Inhibition of CYP2C19 in human liver microsomes using 7-ethoxy-3-cyanocoumarin as substrate after 45 mins by LC/MS/MS analysis; assay type: ADME, Microsome
# Sequence of Cytochrome P450 2C19 (P33261 whole entry): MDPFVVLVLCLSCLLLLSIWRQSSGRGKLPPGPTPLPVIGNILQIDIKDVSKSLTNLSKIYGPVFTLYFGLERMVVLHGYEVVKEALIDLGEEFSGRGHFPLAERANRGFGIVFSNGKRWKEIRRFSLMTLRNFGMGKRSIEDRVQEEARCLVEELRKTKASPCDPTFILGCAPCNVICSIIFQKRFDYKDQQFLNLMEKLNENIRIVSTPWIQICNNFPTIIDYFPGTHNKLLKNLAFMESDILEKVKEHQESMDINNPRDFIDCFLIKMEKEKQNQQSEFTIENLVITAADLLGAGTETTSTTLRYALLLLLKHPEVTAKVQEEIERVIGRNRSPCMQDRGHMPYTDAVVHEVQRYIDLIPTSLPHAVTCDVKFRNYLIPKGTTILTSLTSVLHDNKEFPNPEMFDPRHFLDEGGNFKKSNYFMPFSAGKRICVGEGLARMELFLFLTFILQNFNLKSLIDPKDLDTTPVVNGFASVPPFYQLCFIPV
# Cytochrome P450 3A4 = Cytochrome P450 3A4 (Homo sapiens, UniProt P08684); experiment: Inhibition of CYP3A4 in human liver microsomes using 7-benzyloxy-4-(trifluoromethyl)-coumarin as substrate after 30 mins by LC/MS/MS analysis; assay type: ADME, Microsome
# Sequence of Cytochrome P450 3A4 (P08684 whole entry): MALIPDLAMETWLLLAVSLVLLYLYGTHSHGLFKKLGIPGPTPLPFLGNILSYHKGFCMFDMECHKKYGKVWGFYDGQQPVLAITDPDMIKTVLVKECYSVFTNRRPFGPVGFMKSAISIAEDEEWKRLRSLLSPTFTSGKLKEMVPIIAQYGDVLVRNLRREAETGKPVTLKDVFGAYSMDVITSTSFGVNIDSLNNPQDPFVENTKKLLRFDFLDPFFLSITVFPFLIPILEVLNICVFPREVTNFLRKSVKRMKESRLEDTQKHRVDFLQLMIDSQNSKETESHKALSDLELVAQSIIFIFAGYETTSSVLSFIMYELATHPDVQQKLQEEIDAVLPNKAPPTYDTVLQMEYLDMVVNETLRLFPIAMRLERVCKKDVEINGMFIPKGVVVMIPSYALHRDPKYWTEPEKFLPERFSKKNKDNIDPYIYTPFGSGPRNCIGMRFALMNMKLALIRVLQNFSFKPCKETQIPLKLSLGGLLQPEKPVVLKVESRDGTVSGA
# [2] = molecular target: Sodium/hydrogen exchanger 1 (Homo sapiens, UniProt P19634); experiment: Inhibition of NHE1 in human HT-29 cells assessed as intracellular pH change after 30 mins; assay type: cell-based
# Sequence of Sodium/hydrogen exchanger 1 (P19634 whole entry): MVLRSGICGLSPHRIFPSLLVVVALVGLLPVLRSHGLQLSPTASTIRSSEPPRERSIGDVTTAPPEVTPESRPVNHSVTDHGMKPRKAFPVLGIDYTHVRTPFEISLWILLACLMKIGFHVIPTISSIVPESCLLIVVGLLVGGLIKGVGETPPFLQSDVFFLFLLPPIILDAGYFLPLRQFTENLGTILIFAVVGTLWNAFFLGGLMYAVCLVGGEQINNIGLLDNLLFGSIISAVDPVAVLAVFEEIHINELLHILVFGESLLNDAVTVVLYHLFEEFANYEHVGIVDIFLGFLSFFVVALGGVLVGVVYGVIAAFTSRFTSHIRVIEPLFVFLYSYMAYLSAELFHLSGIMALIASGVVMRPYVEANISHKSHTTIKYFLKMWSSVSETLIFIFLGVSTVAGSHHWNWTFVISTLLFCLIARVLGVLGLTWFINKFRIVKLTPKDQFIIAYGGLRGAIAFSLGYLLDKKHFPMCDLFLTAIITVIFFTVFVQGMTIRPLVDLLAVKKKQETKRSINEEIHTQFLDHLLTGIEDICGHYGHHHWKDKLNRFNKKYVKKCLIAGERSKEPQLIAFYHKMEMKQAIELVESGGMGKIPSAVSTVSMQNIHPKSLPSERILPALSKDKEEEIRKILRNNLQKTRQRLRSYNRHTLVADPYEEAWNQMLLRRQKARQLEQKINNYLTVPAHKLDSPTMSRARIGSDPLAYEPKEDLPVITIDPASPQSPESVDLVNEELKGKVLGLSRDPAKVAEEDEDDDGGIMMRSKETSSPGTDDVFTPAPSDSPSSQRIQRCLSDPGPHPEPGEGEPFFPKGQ
# [3] = Permeability of the compound by PAMPA; assay type: ADME; details: read-out: permeability
# In short: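 Donor buffers were set to pH 5.0, 6.2 and 7.4 with NaOH, and ASB7.4 buffer was used as acceptor. Filters (0.45 pore, 125 μm thick) were lipid-coated. A 10 mM DMSO stock was diluted to 41.7 μM in donor buffer. The sandwich was incubated 4 h without stirring. Reference, donor and acceptor concentrations were read in duplicate by UV plate reader, and ratings were assigned from permeation velocity.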
# [4] = Metabolic stability in human liver microsomes at 1 uM up to 60 mins by LC/MS/MS analysis relative to hepatic blood flow; assay type: ADME, Microsome; details: read-out: Stability
# Sequence of Cytochrome P450 2D6 (P10635 whole entry): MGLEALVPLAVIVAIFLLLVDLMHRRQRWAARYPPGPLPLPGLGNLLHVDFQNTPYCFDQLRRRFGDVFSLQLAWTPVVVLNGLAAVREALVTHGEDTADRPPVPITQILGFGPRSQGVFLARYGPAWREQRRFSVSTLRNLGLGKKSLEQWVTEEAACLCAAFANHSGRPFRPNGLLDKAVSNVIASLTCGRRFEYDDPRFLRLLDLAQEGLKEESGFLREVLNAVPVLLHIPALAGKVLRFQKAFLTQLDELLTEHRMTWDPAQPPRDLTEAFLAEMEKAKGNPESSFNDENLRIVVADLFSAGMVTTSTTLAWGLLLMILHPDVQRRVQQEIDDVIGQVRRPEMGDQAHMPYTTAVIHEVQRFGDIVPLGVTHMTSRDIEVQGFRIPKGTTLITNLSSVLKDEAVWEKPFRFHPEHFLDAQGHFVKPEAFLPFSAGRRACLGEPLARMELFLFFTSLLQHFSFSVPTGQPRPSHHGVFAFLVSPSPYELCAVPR
smiles,measurement,setting,value
N=C(N)NC(=O)c1ccc(C2CCN(C(=O)c3ccccn3)CC2)c(C(F)(F)F)c1,IC50,Cytochrome P450 2D6,27000 nM
same,"hepatic extraction ratio at 1 h, 1 µM",[1],< 0.06
same,IC50,Cytochrome P450 2C9,3000 nM
same,IC50,Cytochrome P450 2C19,26000 nM
same,IC50,Cytochrome P450 3A4,> 30000 nM
same,IC50,[2],18 nM
same,Papp,[3],≥ 2 ×10⁻⁶ cm/s
same,"hepatic extraction ratio at 1 h, 1 µM",[4],0.49
N=C(N)NC(=O)c1ccc(C2CCN(C(=O)c3ccc(-c4cnco4)cc3)CC2)c(C(F)(F)F)c1,IC50,[2],102 nM
N=C(N)NC(=O)c1ccc(C2CCN(C(=O)c3ccc(C(N)=O)cc3)CC2)c(C(F)(F)F)c1,IC50,Cytochrome P450 2D6,12000 nM
same,"hepatic extraction ratio at 1 h, 1 µM",[1],< 0.056
same,IC50,Cytochrome P450 2C9,4000 nM
same,IC50,Cytochrome P450 2C19,28000 nM
same,IC50,Cytochrome P450 3A4,24500 nM
same,IC50,[2],26 nM
same,Papp,[3],< 2 ×10⁻⁶ cm/s
same,"hepatic extraction ratio at 1 h, 1 µM",[4],0.24
N=C(N)NC(=O)c1ccc(C2CCN(C(=O)c3ccncc3)CC2)c(C(F)(F)F)c1,IC50,Cytochrome P450 2D6,11000 nM
same,"hepatic extraction ratio at 1 h, 1 µM",[1],0.12
same,IC50,Cytochrome P450 2C9,400 nM
same,IC50,Cytochrome P450 2C19,60 nM
same,IC50,Cytochrome P450 3A4,> 30000 nM
same,IC50,[2],18 nM
same,Papp,[3],≥ 2 ×10⁻⁶ cm/s
same,"hepatic extraction ratio at 1 h, 1 µM",[4],< 0.11
Cc1cc(C(=O)N2CCC(c3ccc(C(=O)NC(=N)N)cc3C(F)(F)F)CC2)nn1C,"hepatic extraction ratio at 1 h, 1 µM",[1],0.78
same,IC50,[2],27 nM
same,Papp,[3],< 2 ×10⁻⁶ cm/s
same,"hepatic extraction ratio at 1 h, 1 µM",[4],0.68
N=C(N)NC(=O)c1ccc(C2CCN(C(=O)c3ccc(F)cc3)CC2)c(C(F)(F)F)c1,IC50,Cytochrome P450 2D6,> 30000 nM
same,"hepatic extraction ratio at 1 h, 1 µM",[1],0.3
same,IC50,Cytochrome P450 2C9,8000 nM
same,IC50,Cytochrome P450 2C19,11000 nM
same,IC50,Cytochrome P450 3A4,6000 nM
same,Papp,[3],≥ 2 ×10⁻⁶ cm/s
same,"hepatic extraction ratio at 1 h, 1 µM",[4],0.32
N=C(N)NC(=O)c1ccc(C2CCN(C(=O)c3ccc[nH]3)CC2)c(C(F)(F)F)c1,IC50,[2],45 nM
CC(=O)N1CCC(c2ccc(C(=O)NC(=N)N)cc2S(C)(=O)=O)CC1,IC50,[2],22 nM
N=C(N)NC(=O)c1ccc(C2CCN(C(=O)c3ccc(Cl)cc3)CC2)c(C(F)(F)F)c1,IC50,[2],306 nM
CNC(=O)c1ccc(C(=O)N2CCC(c3ccc(C(=O)NC(=N)N)cc3C(F)(F)F)CC2)cc1,IC50,[2],52 nM
same,Papp,[3],< 2 ×10⁻⁶ cm/s
N=C(N)NC(=O)c1ccc(C2CCN(C(=O)c3ccc(S(N)(=O)=O)cc3)CC2)c(C(F)(F)F)c1,IC50,Cytochrome P450 2D6,> 30000 nM
same,"hepatic extraction ratio at 1 h, 1 µM",[1],0.07
same,IC50,Cytochrome P450 2C9,16000 nM
same,IC50,Cytochrome P450 2C19,> 30000 nM
same,IC50,Cytochrome P450 3A4,24000 nM
same,IC50,[2],14 nM
same,Papp,[3],< 2 ×10⁻⁶ cm/s
same,"hepatic extraction ratio at 1 h, 1 µM",[4],0.24
N=C(N)NC(=O)c1ccc(C2CCN(C(=O)c3cccc(-c4cnco4)c3)CC2)c(C(F)(F)F)c1,IC50,[2],33 nM
N=C(N)NC(=O)c1ccc(C2CCN(C(=O)c3ccc(-n4ccnc4)cc3)CC2)c(C(F)(F)F)c1,IC50,[2],65 nM
CN(C)C(=O)c1ccc(C(=O)N2CCC(c3ccc(C(=O)NC(=N)N)cc3C(F)(F)F)CC2)cc1,IC50,[2],50 nM
same,Papp,[3],< 2 ×10⁻⁶ cm/s
COc1cc(C2CCN(C(C)=O)CC2)c(C(F)(F)F)cc1C(=O)NC(=N)N,IC50,[2],19 nM
N=C(N)NC(=O)c1ccc(C2CCN(C(=O)c3ccccc3Cl)CC2)c(C(F)(F)F)c1,IC50,[2],108 nM
CCC(=O)N1CCC(c2ccc(C(=O)NC(=N)N)cc2S(C)(=O)=O)CC1,IC50,[2],29 nM
CS(=O)(=O)c1ccccc1C(=O)N1CCC(c2ccc(C(=O)NC(=N)N)cc2C(F)(F)F)CC1,IC50,[2],58 nM
